From ChEMBL document CHEMBL1156237, “Antiviral activity of benzimidazole derivatives. II. Antiviral activity of 2-phenylbenzimidazole derivatives” (Bioorg Med Chem, 2010)
Activity calls are given as the source filed them. Unless noted, the rule behind the calls is not given here.

Test system: Bovine viral diarrhea virus 1
Assay: Antiviral activity against Bovine viral diarrhea virus NADL infected in MDBK cells assessed as protection from virus-induced cytopathogenicity after 3 to 4 days by MTT method
Assay type: functional, organism-based, Bovine viral diarrhea virus 1-NADL
Conditions: Bovine viral diarrhea virus isolates and strains, MDBK
In short: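 Cytopathogenicity protection assay. MDBK cells at 3 × 10^4/well, grown overnight to confluence. Infected with BVDV NADL at m.o.i. 0.01 in MEM-E with 0.5% inactivated FBS, 1 mM Na pyruvate and 1% kanamycin. Serial compound dilutions added after 1 h. After 3–4 days at 37 °C, viability read by MTT; EC50 is the concentration giving 50% protection.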

Question: Which EC50 does the source give for `CC(=O)Nc1ccc(-c2nc3cc(C(F)(F)F)ccc3n2C2CCCCC2)cc1` here?
Answer: > 17 µM

Question: For `Nc1ccc(-c2nc3ccccc3[nH]2)cc1`, which EC50 is on record?
Answer: 16 µM

Question: For `Cn1c(-c2ccc(N)cc2)nc2cc(C(F)(F)F)ccc21`, which EC50 is on record?
Answer: 69 µM

Question: Which EC50 does the source give for `CC(=O)Nc1ccc(-c2nc3cc(C(F)(F)F)ccc3n2C23CC4CC(CC(C4)C2)C3)cc1` here?
Answer: > 82 µM

Test system: Mammalian orthoreovirus 1
Assay: Antiviral activity against Reovirus 1 3651 infected in BHK21 cells assessed as protection from virus-induced cytopathogenicity after 3 to 4 days by MTT method
Assay type: functional, organism-based
Conditions: BHK-21

Question: For `CC(=O)Nc1ccc(-c2nc3cc(C(F)(F)F)ccc3n2C2CCCCC2)cc1`, which Activity is on record?
Answer: inactive

Question: Which Activity does the source give for `Cn1c(-c2ccc(N)cc2)nc2cc(C(F)(F)F)ccc21` here?
Answer: inactive

Question: Which Activity does the source give for `CC(=O)Nc1ccc(-c2nc3cc(C(F)(F)F)ccc3n2C23CC4CC(CC(C4)C2)C3)cc1` here?
Answer: inactive

Same assay, conditions: Mammalian orthoreovirus 1, 3651, BHK-21

Question: Which EC50 does the source give for `Nc1ccc(-c2nc3ccccc3[nH]2)cc1` here?
Answer: 85 µM

Test system: not listed separately
Assay: Cytotoxicity against african green monkey Vero cells
Assay type: cell-based
Conditions: chlorocebus sabaeus
In short: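 Vero 76 monolayers exposed to serial compound dilutions, run in parallel on the same 24-well plates as the plaque-reduction assays. CC50 is the concentration reducing viability of mock-infected cells by 50%.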

Question: With `CC(=O)Nc1ccc(-c2nc3cc(C(F)(F)F)ccc3n2C2CCCCC2)cc1` as the compound, how does the CC50 read?
Answer: 30 µM

Question: Which CC50 does the source give for `Nc1ccc(-c2nc3ccccc3[nH]2)cc1` here?
Answer: > 100 µM

Question: For `Cn1c(-c2ccc(N)cc2)nc2cc(C(F)(F)F)ccc21`, which CC50 is on record?
Answer: > 100 µM

Question: For `CC(=O)Nc1ccc(-c2nc3cc(C(F)(F)F)ccc3n2C23CC4CC(CC(C4)C2)C3)cc1`, which CC50 is on record?
Answer: > 100 µM

Test system: not listed separately
Assay: Cytotoxicity against human MT4 cells after 96 hrs by MTT assay
Assay type: cell-based
Conditions: MT4 cells
In short: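 Exponentially growing MT-4 cells at 1 × 10^5 cells/mL in RPMI-1640 with 10% FCS, exposed to serial compound dilutions at 37 °C, 5% CO2. Viability by MTT after 96 h; CC50 is the concentration reducing viability of mock-infected cells by 50%.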

Question: Which CC50 at 96 h does the source give for `CC(=O)Nc1ccc(-c2nc3cc(C(F)(F)F)ccc3n2C2CCCCC2)cc1` here?
Answer: 24 µM

Question: For `Nc1ccc(-c2nc3ccccc3[nH]2)cc1`, which CC50 at 96 h is on record?
Answer: 81 µM

Question: For `Cn1c(-c2ccc(N)cc2)nc2cc(C(F)(F)F)ccc21`, which CC50 at 96 h is on record?
Answer: 20 µM

Question: Which CC50 at 96 h does the source give for `CC(=O)Nc1ccc(-c2nc3cc(C(F)(F)F)ccc3n2C23CC4CC(CC(C4)C2)C3)cc1` here?
Answer: 28 µM

Test system: Human alphaherpesvirus 1
Assay: Antiviral activity against HSV1 KOS infected in african green monkey Vero cells after 3 days by plaque reduction assay
Assay type: functional, organism-based
Conditions: Human alphaherpesvirus 1, KOS, 72 h
In short: (§1)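 Plaque reduction assay. Vero 76 cells at 2 × 10^5/well, grown overnight to confluence in D-MEM with 10% FBS. Infected 2 h with 50–100 PFU/well, unadsorbed virus removed. Overlay of D-MEM with 1% inactivated FBS and 0.75% methylcellulose, with or without serial compound dilutions. Incubated at 37 °C for 3 days (HSV-1 KOS, CVB-2 Ohio-1) or 5 days (RSV A2). Fixed and stained with crystal violet in 50% ethanol; plaques counted; EC50 by linear regression.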

Question: With `CC(=O)Nc1ccc(-c2nc3cc(C(F)(F)F)ccc3n2C2CCCCC2)cc1` as the compound, how does the EC50 read?
Answer: > 30 µM

Question: Which EC50 does the source give for `Nc1ccc(-c2nc3ccccc3[nH]2)cc1` here?
Answer: > 100 µM

Question: Which EC50 does the source give for `Cn1c(-c2ccc(N)cc2)nc2cc(C(F)(F)F)ccc21` here?
Answer: > 100 µM

Question: With `CC(=O)Nc1ccc(-c2nc3cc(C(F)(F)F)ccc3n2C23CC4CC(CC(C4)C2)C3)cc1` as the compound, how does the EC50 read?
Answer: > 100 µM

Test system: Yellow fever virus
Assay: Antiviral activity against Yellow fever virus 17D infected in BHK cells assessed as protection from virus-induced cytopathogenicity after 3 to 4 days by MTT method
Assay type: functional, organism-based
Conditions: not given

Question: Which EC50 does the source give for `CC(=O)Nc1ccc(-c2nc3cc(C(F)(F)F)ccc3n2C2CCCCC2)cc1` here?
Answer: > 15 µM

Question: For `Nc1ccc(-c2nc3ccccc3[nH]2)cc1`, which EC50 is on record?
Answer: > 100 µM

Question: With `Cn1c(-c2ccc(N)cc2)nc2cc(C(F)(F)F)ccc21` as the compound, how does the EC50 read?
Answer: > 85 µM

Question: With `CC(=O)Nc1ccc(-c2nc3cc(C(F)(F)F)ccc3n2C23CC4CC(CC(C4)C2)C3)cc1` as the compound, how does the EC50 read?
Answer: > 100 µM

Test system: Vaccinia virus
Assay: Antiviral activity against Vaccinia virus Elstree-Lister infected in african green monkey Vero cells after 3 days by plaque reduction assay
Assay type: functional, organism-based
Conditions: Orthopoxvirus vaccinia

Question: For `CC(=O)Nc1ccc(-c2nc3cc(C(F)(F)F)ccc3n2C2CCCCC2)cc1`, which Activity is on record?
Answer: inactive

Question: Which Activity does the source give for `Cn1c(-c2ccc(N)cc2)nc2cc(C(F)(F)F)ccc21` here?
Answer: inactive

Question: Which Activity does the source give for `CC(=O)Nc1ccc(-c2nc3cc(C(F)(F)F)ccc3n2C23CC4CC(CC(C4)C2)C3)cc1` here?
Answer: inactive

Test system: Respiratory syncytial virus
Assay: Antiviral activity against RSV A2 infected in african green monkey Vero cells after 5 days by plaque reduction assay
Assay type: functional, organism-based
Conditions: not given
In short: as §1

Question: For `CC(=O)Nc1ccc(-c2nc3cc(C(F)(F)F)ccc3n2C2CCCCC2)cc1`, which Activity is on record?
Answer: inactive

Question: Which Activity does the source give for `Cn1c(-c2ccc(N)cc2)nc2cc(C(F)(F)F)ccc21` here?
Answer: inactive

Question: With `CC(=O)Nc1ccc(-c2nc3cc(C(F)(F)F)ccc3n2C23CC4CC(CC(C4)C2)C3)cc1` as the compound, how does the Activity read?
Answer: inactive

Test system: Vesicular stomatitis virus
Assay: Antiviral activity against VSV Indiana lab infected in african green monkey Vero cells after 2 days by plaque reduction assay
Assay type: functional, organism-based
Conditions: not given

Question: Which Activity does the source give for `CC(=O)Nc1ccc(-c2nc3cc(C(F)(F)F)ccc3n2C2CCCCC2)cc1` here?
Answer: inactive

Question: For `Nc1ccc(-c2nc3ccccc3[nH]2)cc1`, which Activity is on record?
Answer: inactive

Question: With `Cn1c(-c2ccc(N)cc2)nc2cc(C(F)(F)F)ccc21` as the compound, how does the Activity read?
Answer: inactive

Question: For `CC(=O)Nc1ccc(-c2nc3cc(C(F)(F)F)ccc3n2C23CC4CC(CC(C4)C2)C3)cc1`, which Activity is on record?
Answer: inactive

Test system: Poliovirus 1
Assay: Antiviral activity against Polio virus type1 Sabin strain Chat infected in african green monkey Vero cells after 2 days by plaque reduction assay
Assay type: functional, organism-based, Human poliovirus 1 strain Sabin
Conditions: Enterovirus C, 48 h

Question: For `CC(=O)Nc1ccc(-c2nc3cc(C(F)(F)F)ccc3n2C2CCCCC2)cc1`, which EC50 is on record?
Answer: > 30 µM

Question: For `Nc1ccc(-c2nc3ccccc3[nH]2)cc1`, which EC50 is on record?
Answer: > 100 µM

Question: Which EC50 does the source give for `Cn1c(-c2ccc(N)cc2)nc2cc(C(F)(F)F)ccc21` here?
Answer: 20 µM

Question: With `CC(=O)Nc1ccc(-c2nc3cc(C(F)(F)F)ccc3n2C23CC4CC(CC(C4)C2)C3)cc1` as the compound, how does the EC50 read?
Answer: > 100 µM

Test system: Coxsackievirus B2
Assay: Antiviral activity against Human coxsackievirus B2 Ohio-1 infected in african green monkey Vero cells after 3 days by plaque reduction assay
Assay type: functional, organism-based, Coxsackievirus B2 (strain Ohio-1)
Conditions: Enterovirus B, Vero, 72 h
In short: as §1

Question: Which EC50 does the source give for `CC(=O)Nc1ccc(-c2nc3cc(C(F)(F)F)ccc3n2C2CCCCC2)cc1` here?
Answer: 9 µM

Question: With `Nc1ccc(-c2nc3ccccc3[nH]2)cc1` as the compound, how does the EC50 read?
Answer: 19 µM

Question: Which EC50 does the source give for `Cn1c(-c2ccc(N)cc2)nc2cc(C(F)(F)F)ccc21` here?
Answer: 14 µM

Question: With `CC(=O)Nc1ccc(-c2nc3cc(C(F)(F)F)ccc3n2C23CC4CC(CC(C4)C2)C3)cc1` as the compound, how does the EC50 read?
Answer: > 100 µM

Test system: not listed separately
Assay: Cytotoxicity against MDBK cells after 48 to 96 hrs by MTT assay
Assay type: cell-based, Bos taurus
Conditions: cattle, MDBK cells
In short: (§2)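 Cell seeding: MDBK at 6 × 10^5 cells/mL in MEM-E with 10% horse serum and 1 mM Na pyruvate; BHK at 1 × 10^6 cells/mL in MEM-E with 10% FBS. Serial compound dilutions, 37 °C, 5% CO2. Viability of mock-infected cells by MTT after 48–96 h; CC50 is the concentration reducing viability by 50%.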

Question: Which CC50 does the source give for `CC(=O)Nc1ccc(-c2nc3cc(C(F)(F)F)ccc3n2C2CCCCC2)cc1` here?
Answer: 17 µM

Question: For `Nc1ccc(-c2nc3ccccc3[nH]2)cc1`, which CC50 is on record?
Answer: > 100 µM

Question: For `Cn1c(-c2ccc(N)cc2)nc2cc(C(F)(F)F)ccc21`, which CC50 is on record?
Answer: 74 µM

Question: For `CC(=O)Nc1ccc(-c2nc3cc(C(F)(F)F)ccc3n2C23CC4CC(CC(C4)C2)C3)cc1`, which CC50 is on record?
Answer: 82 µM

Test system: not listed separately
Assay: Cytotoxicity against BHK cells after 48 to 96 hrs by MTT assay
Assay type: cell-based, Mesocricetus auratus
Conditions: hamster
In short: as §2

Question: With `CC(=O)Nc1ccc(-c2nc3cc(C(F)(F)F)ccc3n2C2CCCCC2)cc1` as the compound, how does the CC50 read?
Answer: 15 µM

Question: With `Nc1ccc(-c2nc3ccccc3[nH]2)cc1` as the compound, how does the CC50 read?
Answer: > 100 µM

Question: With `Cn1c(-c2ccc(N)cc2)nc2cc(C(F)(F)F)ccc21` as the compound, how does the CC50 read?
Answer: 85 µM

Question: Which CC50 does the source give for `CC(=O)Nc1ccc(-c2nc3cc(C(F)(F)F)ccc3n2C23CC4CC(CC(C4)C2)C3)cc1` here?
Answer: > 100 µM

Test system: Human immunodeficiency virus 1
Assay: Antiviral activity against HIV1 3B infected in human MT4 cells assessed as protection from virus-induced cytopathogenicity after 4 days by MTT method
Assay type: functional, organism-based
Conditions: not given
In short: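 MT-4 cells, 1 × 10^4/well in RPMI with or without serial compound dilutions, infected with HIV-1 IIIB, 100 CCID50 (m.o.i. 0.01). Protection from virus-induced cytopathogenicity read by MTT.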

Question: With `CC(=O)Nc1ccc(-c2nc3cc(C(F)(F)F)ccc3n2C2CCCCC2)cc1` as the compound, how does the Activity read?
Answer: inactive

Question: For `Nc1ccc(-c2nc3ccccc3[nH]2)cc1`, which Activity is on record?
Answer: inactive

Question: For `Cn1c(-c2ccc(N)cc2)nc2cc(C(F)(F)F)ccc21`, which Activity is on record?
Answer: inactive

Question: For `CC(=O)Nc1ccc(-c2nc3cc(C(F)(F)F)ccc3n2C23CC4CC(CC(C4)C2)C3)cc1`, which Activity is on record?
Answer: inactive
